We go through 32 compounds from ChEMBL document CHEMBL4825669, “Synthesis, Molecular Pharmacology, and Structure-Activity Relationships of 3-(Indanoyl)indoles as Selective Cannabinoid Type 2 Receptor Antagonists” (J Med Chem, 2021).

Structures are written as SMILES.

In assay [1] the target is T1, Cannabinoid receptor 2 (Homo sapiens, UniProt P34972). Put plainly: Displacement of [3H]-CP55940 from human CB2 receptor expressed in CHO cells at 1 uM incubated for 90 mins by liquid scintillation spectrophotometry relative to control. It is filed as cell-based. The method, boiled down: (§1)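 Membrane protein was 100 μg for CHO-hCB1 and 50 μg for CHO-hCB2. Incubation 90 min at room temperature. Nonspecific binding set with 10 μM WIN-55,212-2. Stopped by GF/B filtration with three ice-cold washes, then liquid scintillation counting.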
On the technique in general: Displacement assays read how much labelled ligand stays bound in the presence of the test substance.

Assay [2] has as its target T2, Cannabinoid receptor 1 (Homo sapiens, UniProt P21554). Nature of the assay: Displacement of [3H]-CP55940 from human CB1 receptor expressed in CHO cells at 1 uM incubated for 90 mins by liquid scintillation spectrophotometry relative to control. It is filed as cell-based. In short, it runs like this:
as §1

Assay [3] deals with T1, Cannabinoid receptor 2. Put plainly: Displacement of [3H]-CP55940 from human CB2 receptor expressed in CHO cells incubated for 90 mins by liquid scintillation spectrophotometry relative to control. It is filed as cell-based. The method, boiled down:
as §1

Another assay has as its system CHO. Nature of the assay: Selectivity index, ratio of Ki for human CB1 receptor expressed in CHO cells to Ki for human CB2 receptor expressed in CHO cells. It counts as cell-based.
The target in assay [4] is T1, Cannabinoid receptor 2. Put plainly: Binding affinity to human CB2 receptor assessed as free binding energy. It is filed as cell-based. Conditions: CHO, filed as antagonist.
The target in assay [5] is T1, Cannabinoid receptor 2. Nature of the assay: Antagonist activity at human CB2 receptor expressed in CHO cell membrane assessed as stimulation of [35S]GTPgammaS binding at 10 uM by liquid scintillation spectrophotometry. It is filed as functional, cell membranes. Also noted: scale not given: the % may be the effect or the level left. The method, boiled down:
(§2)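 CHO cell membranes expressing hCB2, 25 or 50 µg protein, incubated in triplicate with 0.1 nM [35S]GTPγS. Buffer: 20 mM HEPES, 100 mM NaCl, 10 mM MgCl2, 0.05% BSA, 20 units/L adenosine deaminase. Reaction 30 min at 30 °C, stopped by filtration on GF/B with ice-cold washes, counted by liquid scintillation. Nonspecific binding set with 10 μM unlabelled GTPγS.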
For orientation: GTPγS is a poorly hydrolysed GTP analogue; its binding reports G protein activation.

Assay [6] addresses T2, Cannabinoid receptor 1. Nature of the assay: Displacement of [3H]-CP55940 from human CB1 receptor expressed in CHO cells incubated for 90 mins by liquid scintillation spectrophotometry relative to control. It counts as cell-based. In short, it runs like this:
as §1

Assay [7] deals with T2, Cannabinoid receptor 1. Put plainly: Binding affinity to human CB1 receptor assessed as free binding energy. It counts as cell-based. The note with it: CHO, filed as antagonist.
For assay [8], the target named is T1, Cannabinoid receptor 2. Nature of the assay: Antagonist activity at human CB2 receptor expressed in CHO cell membrane assessed as reduction in CP55940-induced [35S]GTPgammaS binding by liquid scintillation spectrophotometry. It counts as functional, cell membranes. The method, boiled down:
as §2

T1 sequence (P34972 whole entry): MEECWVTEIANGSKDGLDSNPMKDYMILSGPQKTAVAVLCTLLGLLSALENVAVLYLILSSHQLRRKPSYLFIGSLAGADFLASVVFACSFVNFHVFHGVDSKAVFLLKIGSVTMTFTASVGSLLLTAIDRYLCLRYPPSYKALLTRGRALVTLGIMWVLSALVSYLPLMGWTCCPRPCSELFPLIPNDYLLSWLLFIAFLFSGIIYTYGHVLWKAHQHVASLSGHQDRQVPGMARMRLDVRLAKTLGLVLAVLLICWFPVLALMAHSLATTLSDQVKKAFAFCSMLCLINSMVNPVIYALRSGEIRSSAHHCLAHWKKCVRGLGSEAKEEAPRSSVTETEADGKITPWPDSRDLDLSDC
T2 sequence (P21554 whole entry): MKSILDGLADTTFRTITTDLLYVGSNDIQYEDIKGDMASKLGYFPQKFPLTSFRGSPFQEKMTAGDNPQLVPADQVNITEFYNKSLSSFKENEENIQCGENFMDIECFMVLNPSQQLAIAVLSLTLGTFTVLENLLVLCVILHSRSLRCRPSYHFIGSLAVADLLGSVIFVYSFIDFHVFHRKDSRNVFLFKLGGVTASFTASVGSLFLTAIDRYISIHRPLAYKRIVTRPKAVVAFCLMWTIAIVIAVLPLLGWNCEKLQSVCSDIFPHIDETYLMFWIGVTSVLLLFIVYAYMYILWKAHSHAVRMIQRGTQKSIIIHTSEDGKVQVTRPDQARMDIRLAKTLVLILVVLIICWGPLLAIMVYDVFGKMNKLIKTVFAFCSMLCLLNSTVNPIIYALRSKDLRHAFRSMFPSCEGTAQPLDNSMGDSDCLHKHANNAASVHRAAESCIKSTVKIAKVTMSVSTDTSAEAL

For the compound `CC1(C)Cc2ccc(C(=O)c3c[nH]c4ccccc34)cc2C1`, the figures for the Activity at Cannabinoid receptor 2 [1] and at Cannabinoid receptor 1 [2] were 22.2% and 9.4%, respectively.

As for `CCOC(=O)Cn1cc(C(=O)c2ccc3c(c2)CC(C)(C)C3)c2ccccc21`, the Activity at Cannabinoid receptor 2 [1] stood at 18%; on Cannabinoid receptor 1 [2] it was 19.4%.

As for `CCCn1c(C)c(C(=O)c2ccc3c(c2)CC(C)(C)C3)c2ccccc21`, the Activity stood at 73.9% at Cannabinoid receptor 2 [1] (filed as antagonist) and 44.4% at Cannabinoid receptor 1 [2].

Regarding `Cn1cc(C(=O)c2ccc3c(c2)CC(C)(C)C3)c2ccccc21`, the results for the Activity at Cannabinoid receptor 2 [1] and at Cannabinoid receptor 1 [2] were 23.9% and 10.8%, respectively.

As for `C#CCn1c(C)c(C(=O)c2ccc3c(c2)CC(C)(C)C3)c2ccccc21`, the results for the Activity on Cannabinoid receptor 2 [1] (filed as antagonist) and at Cannabinoid receptor 1 [2] (filed as antagonist) were 63% and 51.9%, respectively.

As to `CCCn1cc(C(=O)c2ccc3c(c2)CC(C)(C)C3)c2ccccc21`, the figures for the Activity on Cannabinoid receptor 2 [1] (filed as antagonist), on Cannabinoid receptor 1 [2] and at Cannabinoid receptor 2 [5] (filed as antagonist) were 90.5%, 47.4% and 99%, respectively. Besides, the Ki – broadly, a measure of affinity in units of concentration, obtained from inhibition or displacement – on Cannabinoid receptor 2 [3] amounted to 130 nM; on Cannabinoid receptor 1 [6] it was 2560 nM. In the assay on CHO, the Selectivity Index stood at 19.7. The deltaG on Cannabinoid receptor 2 [4] was -9.45 kcal/mol; on Cannabinoid receptor 1 [7], -7.68 kcal/mol.

For the compound `CC(C)Cn1cc(C(=O)c2ccc3c(c2)CC(C)(C)C3)c2ccccc21`, the Activity on Cannabinoid receptor 2 [1] (filed as antagonist) worked out at 83.1%; at Cannabinoid receptor 1 [2] (filed as antagonist), 422%.

Regarding `Cc1c(C(=O)c2ccc3c(c2)CC(C)(C)C3)c2ccccc2n1Cc1ccc(F)cc1`, the Activity on Cannabinoid receptor 2 [1] was found to be 48.8%; on Cannabinoid receptor 1 [2] it was 38.4%.

For the compound `CCCCn1cc(C(=O)c2ccc3c(c2)CC(C)(C)C3)c2ccccc21`, the Activity worked out at 92.9% on Cannabinoid receptor 2 [1] (filed as antagonist), 82.7% at Cannabinoid receptor 1 [2] (filed as antagonist) and 102% at Cannabinoid receptor 2 [5] (filed as antagonist).

With `CCCCCCn1c(C)c(C(=O)c2ccc3c(c2)CC(C)(C)C3)c2ccccc21`, the Activity came to 55% at Cannabinoid receptor 2 [1] (filed as antagonist) and 26.2% on Cannabinoid receptor 1 [2].

Turning to `C=CCCCn1cc(C(=O)c2ccc3c(c2)CC(C)(C)C3)c2ccccc21`, the Activity stood at 95.2% at Cannabinoid receptor 2 [1] (filed as antagonist), 80% on Cannabinoid receptor 1 [2] (filed as antagonist) and 92% at Cannabinoid receptor 2 [5] (filed as antagonist). Further, the results for the Ki on Cannabinoid receptor 2 [3] and at Cannabinoid receptor 1 [6] were 15.6 nM and 152 nM, respectively. The deltaG is -10.7 at Cannabinoid receptor 2 [4] and -9.36 °C at Cannabinoid receptor 1 [7].

`CCCCCn1cc(C(=O)c2cccc3ccccc23)c2ccccc21`: the Ki was found to be 2.94 nM at Cannabinoid receptor 2 [3] and 9 nM on Cannabinoid receptor 1 [6]. Moreover, in the assay on CHO, the Selectivity Index amounted to 3.1.

In the case of `C=CCCCn1c(C)c(C(=O)c2ccc3c(c2)CC(C)(C)C3)c2ccccc21`, the Activity turned out to be 86.4% at Cannabinoid receptor 2 [1] (filed as antagonist) and 38.6% on Cannabinoid receptor 1 [2].

As for `C#CCCCn1cc(C(=O)c2ccc3c(c2)CC(C)(C)C3)c2ccccc21`, the Activity on Cannabinoid receptor 2 [1] (filed as antagonist) was found to be 92.8%; on Cannabinoid receptor 1 [2] (filed as antagonist), 71%; at Cannabinoid receptor 2 [5] (filed as antagonist), 96%. Besides, the Ki at Cannabinoid receptor 2 [3] is 24 nM; at Cannabinoid receptor 1 [6] it was 325 nM. Also, the deltaG on Cannabinoid receptor 2 [4] is -10.5; at Cannabinoid receptor 1 [7] it was -8.91 °C.

Consider `CC/C=C/Cn1c(C)c(C(=O)c2ccc3c(c2)CC(C)(C)C3)c2ccccc21`, for which the Activity on Cannabinoid receptor 2 [1] (filed as antagonist) stood at 73.7%; at Cannabinoid receptor 1 [2], 35.1%.

As for `COc1ccc(C(=O)c2c(C)n(CCN3CCOCC3)c3cc(I)ccc23)cc1`, the Activity at Cannabinoid receptor 2 [5] turned out to be 67%.

On to `CCC#CCn1cc(C(=O)c2ccc3c(c2)CC(C)(C)C3)c2ccccc21`, for which the results for the Activity on Cannabinoid receptor 2 [1] (filed as antagonist) and on Cannabinoid receptor 1 [2] (filed as antagonist) were 65.9% and 55.6%, respectively.

With `CCCCCCn1cc(C(=O)c2ccc3c(c2)CC(C)(C)C3)c2ccccc21`, the Activity was 83.6% on Cannabinoid receptor 2 [1] (filed as antagonist), 79.1% at Cannabinoid receptor 1 [2] (filed as antagonist) and 102% at Cannabinoid receptor 2 [5] (filed as antagonist).

Regarding `CC1(C)Cc2ccc(C(=O)c3cn(Cc4ccc(F)cc4)c4ccccc34)cc2C1`, the Activity at Cannabinoid receptor 2 [1] (filed as antagonist) was 92.3%; on Cannabinoid receptor 1 [2] (filed as antagonist), 88%; on Cannabinoid receptor 2 [5] (filed as antagonist), 90%.

Take `CCCCn1c(C)c(C(=O)c2ccc3c(c2)CC(C)(C)C3)c2ccccc21`: the Activity at Cannabinoid receptor 2 [1] (filed as antagonist) stood at 85.4%; at Cannabinoid receptor 1 [2], 43.5%.

Regarding `CC/C=C/Cn1cc(C(=O)c2ccc3c(c2)CC(C)(C)C3)c2ccccc21`, the values for the Activity at Cannabinoid receptor 2 [1] (filed as antagonist), on Cannabinoid receptor 1 [2] (filed as antagonist) and on Cannabinoid receptor 2 [5] (filed as antagonist) were 86.9%, 84.2% and 81%, respectively.

In the case of `Cc1c(C(=O)c2ccc3c(c2)CC(C)(C)C3)c2ccccc2n1Cc1ccccc1`, the Activity on Cannabinoid receptor 2 [1] (filed as antagonist) worked out at 51.2%; at Cannabinoid receptor 1 [2], 18.1%.

Take `C=CCn1cc(C(=O)c2ccc3c(c2)CC(C)(C)C3)c2ccccc21`: the results for the Activity on Cannabinoid receptor 2 [1] (filed as antagonist) and on Cannabinoid receptor 1 [2] were 60.6% and 16%, respectively.

`CC/C=C\Cn1c(C)c(C(=O)c2ccc3c(c2)CC(C)(C)C3)c2ccccc21`: the Activity on Cannabinoid receptor 2 [1] (filed as antagonist) came to 82.9%; at Cannabinoid receptor 1 [2], 43%.

With `CCC#CCn1c(C)c(C(=O)c2ccc3c(c2)CC(C)(C)C3)c2ccccc21`, the Activity at Cannabinoid receptor 2 [1] turned out to be 30.2%; at Cannabinoid receptor 1 [2] it was 16.4%.

`CC/C=C\Cn1cc(C(=O)c2ccc3c(c2)CC(C)(C)C3)c2ccccc21`: the Activity was found to be 86.4% at Cannabinoid receptor 2 [1] (filed as antagonist), 60.7% at Cannabinoid receptor 1 [2] (filed as antagonist) and 106% on Cannabinoid receptor 2 [5] (filed as antagonist).

Consider `CCCCCn1c(C)c(C(=O)c2ccc3c(c2)CC(C)(C)C3)c2ccccc21`, for which the Activity on Cannabinoid receptor 2 [1] (filed as antagonist) amounted to 83.6%; on Cannabinoid receptor 1 [2] (filed as antagonist), 53.8%.

For `C#CCCCn1c(C)c(C(=O)c2ccc3c(c2)CC(C)(C)C3)c2ccccc21`, the Activity turned out to be 93.1% on Cannabinoid receptor 2 [1] (filed as antagonist), 41.9% on Cannabinoid receptor 1 [2] and 121% on Cannabinoid receptor 2 [5] (filed as antagonist). Moreover, the Ki on Cannabinoid receptor 2 [3] was found to be 62.5 nM; on Cannabinoid receptor 1 [6] it was 1900 nM. The deltaG at Cannabinoid receptor 2 [4] is -9.89; at Cannabinoid receptor 1 [7], -7.85 °C.

As to `C#CCn1cc(C(=O)c2ccc3c(c2)CC(C)(C)C3)c2ccccc21`, the Activity came to 56% at Cannabinoid receptor 2 [1] (filed as antagonist) and 33.4% at Cannabinoid receptor 1 [2].

For the compound `CCCCCn1cc(C(=O)c2cccc3c2CC(C)(C)C3)c2ccccc21`, the Activity at Cannabinoid receptor 2 [1] (filed as antagonist) is 94.1%; at Cannabinoid receptor 1 [2] (filed as antagonist), 85.7%; on Cannabinoid receptor 2 [5] (filed as antagonist), 134%. The Ki was 1.36 nM at Cannabinoid receptor 2 [3] and 1.46 nM at Cannabinoid receptor 1 [6]. Besides, the Selectivity Index in the assay with CHO is 1.1. Further, the deltaG on Cannabinoid receptor 2 [4] was -12.2 kcal/mol; on Cannabinoid receptor 1 [7] it was -12.1 kcal/mol.

With `CC1(C)Cc2ccc(C(=O)c3cn(Cc4ccccc4)c4ccccc34)cc2C1`, the Activity at Cannabinoid receptor 2 [1] (filed as antagonist) worked out at 84.6%; at Cannabinoid receptor 1 [2] (filed as antagonist) it was 69.2%; on Cannabinoid receptor 2 [5] (filed as antagonist) it was 87%.

On to `CCCCCn1cc(C(=O)c2ccc3c(c2)CC(C)(C)C3)c2ccccc21`, for which the Activity at Cannabinoid receptor 2 [1] (filed as antagonist) came to 99.8%; at Cannabinoid receptor 1 [2] (filed as antagonist) it was 93.4%; on Cannabinoid receptor 2 [5] (filed as antagonist), 108%. The IC50 (commonly the concentration at which inhibition is half-maximal) on Cannabinoid receptor 2 [8] was found to be 1800 nM. Also, the Kb (commonly the affinity of an antagonist, worked out from how it opposes an agonist) on Cannabinoid receptor 2 [8] (filed as antagonist) is 9.7 nM. For the same compound, the results for the Ki at Cannabinoid receptor 2 [3] and on Cannabinoid receptor 1 [6] were 4.9 nM and 38.8 nM, respectively. For the same compound, the Selectivity Index in the assay with CHO is 7.9. Besides, the deltaG at Cannabinoid receptor 2 [4] is -11.5 kcal/mol; at Cannabinoid receptor 1 [7] it was -10.2 kcal/mol.
